# Data published in ChEMBL document CHEMBL4619773, “Chemoreactive-Inspired Discovery of Influenza A Virus Dual Inhibitor to Block Hemagglutinin-Mediated Adsorption and Membrane Fusion” (J Med Chem, 2020).
# Active and inactive are the calls of the source. The rule behind the calls is not given here.
# What was measured:
# [1] = Cumulative drug excretion in mouse feces at 5 mg/kg, po administered as single dose measured after 72 hrs; assay type: ADME, organism-based; settings: faeces, read-out: Drug excretion
# Method in brief: (§1)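 Single oral (gavage, 0.5% CMC-Na) or iv (tail vein, PEG400) dosing was given to male Kunming mice or Sprague Dawley rats held in metabolic cages. Urine and feces were collected at intervals to 72 h. Feces were dried, ground and homogenized in water (1:9 w/v). Samples were precipitated with acetonitrile containing internal standard and analysed by LC-MS/MS.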
# Influenza A virus [2] = assay: Antiviral activity against Influenza A virus (A/Puerto Rico/8/1934(H1N1)) infected in Kunming mouse assessed as decrease in lung TNFalpha level at 5 to 10 mg/kg/day, po starting 4 hrs after viral challenge and continued for 4 days by ELISA; assay type: functional, organism-based
# Method in brief: (§2)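 Four-week-old female Kunming mice received PR8 intranasally (500 PFU/mouse in 40 µL PBS) and were then dosed once daily orally or intranasally. Lungs were collected on day 4, and TNF-α and IL-6 in lung tissue were measured by ELISA.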
# Influenza A virus [3] = assay: Antiviral activity against Influenza A virus (A/Puerto Rico/8/1934(H1N1)) infected in MDCK cells assessed as decrease in viral titers at 50 ug/ml pre-treated with virus before infection and measured 24 hrs post infection by HA assay; assay type: functional, organism-based
# Method in brief: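 MDCK cells were infected at high moi (≈3.0 PFU/cell). Virus-containing supernatants were serially diluted 2-fold and mixed with an equal volume of 1% chicken red blood cells. After 60 min at 4 °C, wells were scored for button sedimentation versus opaque agglutination to give titers.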
# [4] = AUC (0 to t) in rat at 0.35 mg/kg /kg, iv administered as single dose; assay type: ADME, organism-based; settings: in vivo
# Method in brief: (§3)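 Male Kunming mice (20-25 g) and male Sprague Dawley rats (180-220 g) were fasted 12 h before dosing. Oral dosing was by gavage as a suspension in 0.5% sodium carboxymethyl cellulose; iv dosing was via tail vein in PEG400. Serial plasma samples were taken to 24 h, protein-precipitated with acetonitrile plus N-CH3 internal standard, and quantified by LC-MS/MS (n=3). Bioavailability = AUCoral/AUCiv.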
# [5] = Metabolic stability in human liver microsomes at 2 uM after 60 mins; assay type: ADME, Microsome; settings: read-out: Stability
# Method in brief: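 Mouse, rat or human liver microsomes (final 0.5 mg/mL protein) were preincubated with an NADPH-regenerating system in 50 mM Tris-HCl pH 7.4 at 37 °C for 5 min. Compound was added at 2 µM final and incubated at 37 °C; NADPH-free incubations served as controls. Reactions were quenched with acetonitrile plus internal standard at 60 min. Percent remaining was measured by LC-MS/MS (n=3).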
# [6] = Selectivity index, ratio of CC50 for cytotoxicity in dog MDCK cells assessed as reduction in cell viability incubated for 48 hrs by crystal violet staining based assay to […] in dog MDCK cells assessed as reduction in cell viability incubated for 48 hrs by crystal violet staining based assay
# [7] = molecular target: Hemagglutinin (Influenza A virus (A/Puerto Rico/8/1934(H1N1))) (UniProt P03452); assay: Inhibition of conformational changes in Influenza A virus (A/Puerto Rico/8/1934(H1N1)) Hemagglutinin assessed as increase in retention amount of HA1 subunit on HA proteins at 25 to 50 ug/ml added before acidification incubated for 1 hr by conformational change inhibition assay
# Hemagglutinin (Influenza A virus (A/Puerto Rico/8/1934(H1N1))), sequence (P03452 whole entry, the tested form may be a part): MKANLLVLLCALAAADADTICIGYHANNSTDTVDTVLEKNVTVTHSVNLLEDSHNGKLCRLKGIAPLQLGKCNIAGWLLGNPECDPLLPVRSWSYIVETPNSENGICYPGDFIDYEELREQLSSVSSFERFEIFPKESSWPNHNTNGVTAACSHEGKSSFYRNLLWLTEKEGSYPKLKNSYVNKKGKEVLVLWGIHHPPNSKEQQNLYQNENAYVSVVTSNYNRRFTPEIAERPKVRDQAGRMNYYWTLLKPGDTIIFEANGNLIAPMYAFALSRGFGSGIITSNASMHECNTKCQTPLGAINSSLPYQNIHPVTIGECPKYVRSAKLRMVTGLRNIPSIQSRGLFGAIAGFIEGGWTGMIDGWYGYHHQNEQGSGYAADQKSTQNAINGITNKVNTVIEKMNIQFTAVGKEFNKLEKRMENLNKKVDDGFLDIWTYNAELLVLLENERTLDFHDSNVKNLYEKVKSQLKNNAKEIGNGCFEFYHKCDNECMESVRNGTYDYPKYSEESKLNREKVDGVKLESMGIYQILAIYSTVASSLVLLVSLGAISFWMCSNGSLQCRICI
# Method in brief: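 C-terminal biotinylated H1/PR8 HA (0.2 µg/ml) was captured on streptavidin plates for 1 h at RT. Compound (50, 25, 12.5 µg/ml) was added for 1 h, then 1 M acetate pH 5.25 for 20 min. 2.5 mM DTT was applied for 60 min to remove HA1 from postfusion HA. Retained HA1 was detected with anti-HA1 head antibody and HRP secondary, read as A450 with TMB.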
# Influenza A virus H3N2 = assay: Antiviral activity against Influenza A virus H3N2 (A/swine/Minnesota/02719/2009) infected in MDCK cells incubated for 3 days by crystal violet staining based plaque assay; assay type: functional, organism-based; settings: 72 h
# Method in brief: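 Confluent MDCK monolayers were exposed to 10-fold serial virus dilutions for 1 h at 37 °C, then washed. The overlay was DMEM with 1.5% agarose, 0.02% DEAE-dextran and 1 µg/ml TPCK-trypsin. After 3 days at 37 °C in 5% CO2, cells were fixed with 0.05% glutaraldehyde, stained with 1% crystal violet in 20% ethanol, and plaques were counted.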
# Influenza A virus [8] = assay: Antiviral activity against Influenza A virus (A/Puerto Rico/8/1934(H1N1)) infected in Kunming mouse assessed as decrease in lung TNFalpha level at 20 to 40 ug/day dosed intranasally starting 4 hrs after viral challenge and continued for 4 days by ELISA; assay type: functional, organism-based; method in brief: as §2
# [9] = Cumulative drug excretion in rat feces at 3.5 mg/kg, po administered as single dose measured after 72 hrs; assay type: ADME, organism-based; settings: faeces, read-out: Drug excretion; method in brief: as §1
# [10] = molecular target: Hemagglutinin (Influenza A virus (A/Puerto Rico/8/1934(H1N1))) (UniProt P03452); assay: Inhibition of Hemagglutinin in Influenza A virus (A/Puerto Rico/8/1934(H1N1))/H1N1 pseudovirus infected in 293FT cells assessed as reduction in virus infection at 50 ug/ml pre-treated with virus before infection and measured after 48 hrs by inverted fluorescence microscopy; assay type: cell-based
# Method in brief: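 PR8 pseudoviruses (IAV-GFP) carrying wild-type HA or a mutant HA (T30N/E233D/T359A or T359A) were made in 293FT cells by co-transfecting HA, NA, HIV backbone and GFP reporter plasmids, and supernatants were harvested at 48 h. Pseudovirus was pretreated with compound at 50 µg/ml for 1 h at 37 °C before infection. Infected GFP-positive cells were viewed by fluorescence microscopy 48 h p.i.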
# Influenza A virus [11] = assay: Antiviral activity against Influenza A virus (A/Puerto Rico/8/1934(H1N1)) infected in Kunming mouse assessed as mouse survival at 40 ug/day dosed intranasally starting 4 hrs after viral challenge and continued for 7 days and measured on day 14 by plaque assay; assay type: functional
# Method in brief: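 Groups of 10 female Kunming mice were infected intranasally with PR8 (1000 PFU/mouse) on day 0 and dosed once daily for seven days. Weight and clinical signs were recorded daily. Mice losing more than 25% of pre-infection weight were scored dead and euthanized; survivors were killed on day 14.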
# [12] = Cmax in mouse at 5 mg/kg, po administered as single dose; assay type: ADME, organism-based; design: dose 5 mg/kg, route oral; settings: in vivo; method in brief: as §3
# [13] = Toxicity in Kunming mouse assessed as effect on blood urea nitrogen level at 5 to 10 mg/kg/day, po for 7 days; assay type: organism-based; settings: in vivo, 168 h
# Method in brief: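 Male Kunming mice (20–25 g) received compound orally at 5 or 10 mg/kg/day, suspended in 0.5% sodium carboxymethyl cellulose, once daily for 7 days; controls received vehicle. Serum was collected under isoflurane 24 h after the last dose. AST, ALT, CR, BUN, LDH, CK and CK-MB were measured with commercial kits.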
smiles,measurement,setting,value
CC(=O)c1cc(C)c(O)c(Cc2[nH]c3ccccc3c2Cc2c(O)c(C)cc(C(C)=O)c2O)c1O,dose excreted at 72 h,[1],38.4%
same,Activity,Influenza A virus [2],Active
same,Activity,Influenza A virus [3],Active
same,AUC(0-t),[4],10.1 µg·h/mL
same,"remaining at 1 h, 2 µM",[5],71.6%
same,Ratio CC50/IC50,[6],55.8
same,inhibition,[7],Active
same,IC50,Influenza A virus H3N2,< 13 mg/L
same,Activity,Influenza A virus [8],Active
same,dose excreted at 72 h,[9],96.4%
same,inhibition,[10],Active
same,Survival,Influenza A virus [11],100%
same,Cmax,[12],0.016 µg/mL
same,Activity,[13],Non-Toxic
